Measured values published in article PMC4687753 (Journal of the American Chemical Society, 2015).
Entries after “also recorded” stand apart in the source; their conditions may differ. *1 amine or outer side, *2 acyl side, *3 side chain or, on linkers, in order; H or OH if unused. Where a SMILES comes first, the peptide text is derived from it. Bridges are numbered along the chain shown (N, C = ends). Roman numbers before positions name the chains, in order. [ ]: non-standard residue; d: D form. X2 = O=C(O)CCC(=O)N1C[C@H](N[*:2])[C@@H](C(=O)[*:1])C1; X1 = O=C([C@H]1CCC[C@@H]1N[*:1])[*:2]; S5 = C=CCCC[C@](C)(N)C(=O)O

Key:
LIM-2405 = assay: Cell killing assay; assay type: cell-based; details: LIM-2405 (colon), 10 μM, 24 hours, CellTiter-Glo, two independent experiments
Outline: (§1)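 Human tumour lines grown in RPMI with 10% FBS. Seeded at 1.5×10³ cells/well, then washed with serum-free medium after 24 h. Exposed to 10 μM test compound or DMSO in serum-free medium for 2 h, then FBS added to 10% final, for 24 h total exposure. Viability read as CellTiter-Glo luminescence (intracellular ATP) relative to DMSO; mean ± SD of two independent experiments.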

proteinase K = proteinase K (Parengyodontium album, UniProt P06873); assay: Protease susceptibility assay; details: same conditions as t1/2
proteinase K, sequence (P06873 106-384, species assumed): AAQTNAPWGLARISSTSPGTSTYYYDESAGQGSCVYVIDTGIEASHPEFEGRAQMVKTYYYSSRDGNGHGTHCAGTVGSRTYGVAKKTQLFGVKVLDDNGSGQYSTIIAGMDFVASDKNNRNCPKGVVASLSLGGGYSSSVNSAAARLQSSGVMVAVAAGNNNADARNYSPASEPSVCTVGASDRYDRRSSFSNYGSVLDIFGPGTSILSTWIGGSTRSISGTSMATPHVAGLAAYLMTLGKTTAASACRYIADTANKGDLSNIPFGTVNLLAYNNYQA

A549 = assay: Cell killing assay; assay type: cell-based; details: A549 (lung), 10 μM, 24 hours, CellTiter-Glo, two independent experiments
Outline: as §1

MEFs = assay: Cell killing assay; assay type: cell-based, mouse; details: 10 μM, 24 hours, CellTiter-Glo, two independent experiments
Outline: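 Mouse embryonic fibroblasts kept in DME KELSO medium with 10% FBS, 250 μM L-asparagine and 50 μM 2-mercaptoethanol. Given 10 μM test compound or DMSO for 24 h. Viability measured by CellTiter-Glo luminescence (intracellular ATP) relative to DMSO; mean ± SD of two independent experiments.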

U937 lymphoma cells = details: CellTiter-Glo; for effect of caspase inhibitor Q-VD-OPh on loss of U937 viability: 50 μM Q-VD-OPh, 2 hours; for cell viability relative to DMSO control: U937, 10 μM, 24 hours, two independent experiments; for U937 cell viability after 2 hours of treatment: titration, 2 hours serum-free, absence of caspase inhibitor
MDA-MB-231 = assay: Cell killing assay; assay type: cell-based; details: MDA-MB-231 (mammary), 10 μM, 24 hours, CellTiter-Glo, two independent experiments
MDA-MB-468 = assay: Cell killing assay; assay type: cell-based; details: MDA-MB-468 (mammary), 10 μM, 24 hours, CellTiter-Glo, two independent experiments
SW480 = assay: Cell killing assay; assay type: cell-based; details: SW480 (colon), 10 μM, 24 hours, CellTiter-Glo, two independent experiments
Outline: as §1

Bcl-2 = Bcl-2 (Homo sapiens, UniProt P10415); assay: SPR solution competition assay; assay type: binding
Bcl-2, sequence (P10415 1-217 limits assumed): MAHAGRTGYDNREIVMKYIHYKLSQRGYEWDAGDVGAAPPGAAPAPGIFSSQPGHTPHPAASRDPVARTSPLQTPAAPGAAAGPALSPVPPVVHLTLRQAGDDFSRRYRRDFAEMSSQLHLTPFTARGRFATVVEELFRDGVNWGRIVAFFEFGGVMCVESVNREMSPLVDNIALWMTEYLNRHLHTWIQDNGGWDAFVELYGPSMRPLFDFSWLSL

Mcl-1 = Mcl-1 (Homo sapiens, UniProt Q07820); assay: SPR solution competition assay; assay type: binding
Mcl-1, sequence (Q07820 171-327 limits assumed): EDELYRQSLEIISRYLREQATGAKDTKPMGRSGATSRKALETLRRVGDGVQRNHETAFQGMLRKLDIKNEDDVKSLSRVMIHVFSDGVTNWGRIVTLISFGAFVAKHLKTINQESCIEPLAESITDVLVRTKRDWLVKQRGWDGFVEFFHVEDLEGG

Bcl-xL = Bcl-xL (Homo sapiens, UniProt Q07817); assay: SPR solution competition assay; assay type: binding
Bcl-xL, sequence (Q07817 1-209 limits assumed, species assumed): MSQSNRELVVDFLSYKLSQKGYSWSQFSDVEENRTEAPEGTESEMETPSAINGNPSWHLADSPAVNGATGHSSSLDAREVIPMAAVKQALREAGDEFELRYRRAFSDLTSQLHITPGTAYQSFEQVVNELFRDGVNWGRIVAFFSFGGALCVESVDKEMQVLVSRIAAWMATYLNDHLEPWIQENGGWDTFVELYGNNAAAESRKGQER

[1] = test system: unpermeabilized U937 cells; assay: Cytochrome c release assay, unpermeabilized cells; assay type: cell-based; details: unpermeabilized U937, 10 μM peptide, 3 hours at 37°C, western blot
[2] = test system: wild-type mouse embryonic fibroblasts (MEFs); assay: Cytochrome c release assay, permeabilized cells; assay type: cell-based; details: digitonin-permeabilized wt MEFs, 10 μM peptide, 1 hour, western blot
[3] = test system: bax−/−/bak−/− mouse embryonic fibroblasts (MEFs); assay: Cytochrome c release assay, permeabilized cells; assay type: cell-based; details: digitonin-permeabilized bax−/−/bak−/− MEFs, 10 μM peptide, 1 hour, western blot

| IC50 (Bcl-2) [nM] | IC50 (Mcl-1) [nM] | IC50 (Bcl-xL) [nM] | SMILES | cell viability relative to DMSO control (LIM-2405) | increase in half-life relative to α-Bim (proteinase K) | cell viability relative to DMSO control (A549) | cell viability relative to DMSO control (MEFs) | effect of caspase inhibitor Q-VD-OPh on loss of U937 viability (U937 lymphoma cells) | cell viability relative to DMSO control (U937 lymphoma cells) | U937 cell viability after 2 hours of treatment (U937 lymphoma cells) | cell viability relative to DMSO control (MDA-MB-231) | cell viability relative to DMSO control (MDA-MB-468) | cell viability relative to DMSO control (SW480) | location of cytochrome c after treatment of intact cells [1] | increase in half-life relative to the stapled peptide α-1 (proteinase K) [fold] | cytochrome c release from pellet fraction to soluble cytosolic fraction [2] | cytochrome c release from pellet fraction to soluble cytosolic fraction [3] |
| --- | --- | --- | --- | --- | --- | --- | --- | --- | --- | --- | --- | --- | --- | --- | --- | --- | --- |
|  |  |  | CC[C@H](C)[C@H](NC(C)=O)C(=O)N[C@@H](Cc1c[nH]c2ccccc12)C(=O)N[C@H](C(=O)N[C@@H](C)C(=O)N[C@@H](CCC(N)=O)C(=O)N[C@@H](CCC(=O)O)C(=O)N[C@@H](CC(C)C)C(=O)N[C@@H](CCCNC(=N)N)C(=O)N[C@@]1(C)CCC/C=C\CCC[C@@](C)(C(=O)N[C@@H](Cc2ccccc2)C(=O)N[C@@H](CC(N)=O)C(=O)N[C@@H](C)C(=O)N[C@@H](Cc2ccc(O)cc2)C(=O)N[C@@H](Cc2ccc(O)cc2)C(=O)N[C@@H](C)C(=O)N[C@@H](CCCNC(=N)N)C(=O)N[C@@H](CCCNC(=N)N)C(N)=O)NC(=O)[C@H](CC(=O)O)NC(=O)CNC(=O)[C@H]([C@@H](C)CC)NC1=O)[C@@H](C)CC [α-1, reference compound] | no significant cell death | ~ 6 fold | no significant cell death | essentially no effect | attenuated by Q-VD-OPh | efficiently killing U937 lymphoma cells | significant reduction in cell viability | no significant cell death | no significant cell death | no significant cell death |  |  |  |  |
| 189 | 4 | 80 | C=CCCC[C@](C)(NC(=O)[C@H](CC(=O)O)NC(=O)CNC(=O)[C@@H](NC(=O)[C@](C)(CCCC=C)NC(=O)[C@H](CCCNC(=N)N)NC(=O)[C@H](CC(C)C)NC(=O)[C@H](CCC(=O)O)NC(=O)[C@H](CCC(N)=O)NC(=O)[C@H](C)NC(=O)[C@@H](NC(=O)[C@H](Cc1c[nH]c2ccccc12)NC(=O)[C@@H](NC(C)=O)[C@@H](C)CC)[C@@H](C)CC)[C@@H](C)CC)C(=O)N[C@@H](Cc1ccccc1)C(=O)N[C@@H](CC(N)=O)C(=O)N[C@@H](C)C(=O)N[C@@H](Cc1ccc(O)cc1)C(=O)N[C@@H](Cc1ccc(O)cc1)C(=O)N[C@@H](C)C(=O)N[C@@H](CCCNC(=N)N)C(=O)N[C@@H](CCCNC(=N)N)C(N)=O [α-1-LIN] |  |  |  |  |  |  |  |  |  |  |  |  |  |  |
|  |  |  | CC[C@H](C)[C@H](NC(C)=O)C(=O)N[C@H]1CCC[C@@H]1C(=O)N[C@H](C(=O)N[C@@H](C)C(=O)N[C@@H](CCC(N)=O)C(=O)N[C@H]1CN(C(=O)CCC(=O)O)C[C@@H]1C(=O)N[C@@H](CC(C)C)C(=O)N[C@@H](CCCNC(=N)N)C(=O)N[C@@]1(C)CCC/C=C\CCC[C@@](C)(C(=O)N[C@@H](Cc2ccccc2)C(=O)N[C@@H](CC(N)=O)C(=O)N[C@H]2CCC[C@@H]2C(=O)N[C@@H](Cc2ccc(O)cc2)C(=O)N[C@@H](Cc2ccc(O)cc2)C(=O)N[C@@H](C)C(=O)N[C@@H](CCCNC(=N)N)C(=O)N[C@@H](CCCNC(=N)N)C(N)=O)NC(=O)[C@H](CC(=O)O)NC(=O)CNC(=O)[C@H]([C@@H](C)CC)NC1=O)[C@@H](C)CC [α/β-1] (I: LR[S5]IGD[S5]FN[X1]YYARR-NH2 / II: Ac-I[X1]IAQ; staple (Z) I:3-I:7; linker I:N-II:C via X2) | no significant cell death | > 500 fold | no significant cell death | essentially no effect | attenuated by Q-VD-OPh | potently impacted U937 lymphoma cell viability | significant reduction in cell viability | no significant cell death | no significant cell death | no significant cell death | most of the cytochrome c was present in the soluble fraction | > 90 | able to induce cytochrome c release | but not in bax^−/−/bak^−/− MEFs |
|  |  |  | CC[C@H](C)[C@H](NC(C)=O)C(=O)N[C@H]1CCC[C@@H]1C(=O)N[C@H](C(=O)N[C@@H](C)C(=O)N[C@@H](CCC(N)=O)C(=O)N[C@H]1CN(C(=O)CCC(=O)O)C[C@@H]1C(=O)N[C@@H](CC(C)C)C(=O)N[C@@H](CCCNC(=N)N)C(=O)N[C@H]1CCC[C@@H]1C(=O)N[C@H](C(=O)NCC(=O)N[C@@H](CC(=O)O)C(=O)N[C@H]1CCC[C@@H]1C(=O)N[C@@H](Cc1ccccc1)C(=O)N[C@@H](CC(N)=O)C(=O)N[C@H]1CCC[C@@H]1C(=O)N[C@@H](Cc1ccc(O)cc1)C(=O)N[C@@H](Cc1ccc(O)cc1)C(=O)N[C@@H](C)C(=O)N[C@@H](CCCNC(=N)N)C(=O)N[C@@H](CCCNC(=N)N)C(N)=O)[C@@H](C)CC)[C@@H](C)CC [α/β-2] (I: LR[X1]IGD[X1]FN[X1]YYARR-NH2 / II: Ac-I[X1]IAQ; linker I:N-II:C via X2) |  |  |  |  |  |  |  |  |  |  | cytochrome c exclusively in the pellet |  | Slightly less cytochrome c release; also recorded: able to induce cytochrome c release | but not in bax^−/−/bak^−/− MEFs |
